Assay outcomes from PubChem BioAssay.
VIM-2 inhibitor – inhibitors of Pseudomonas aeruginosa VIM-2 metallo-beta-lactamase. 0.89% of 290,000 active. purified VIM-2, nitrocefin hydrolysis, epi-absorbance fluorescence. inhibition, % at 5.6 µM. AID 1527;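 active means inhibition above the mean of all tested compounds plus 3 SD, cutoff set per screening run, cut at about 7.5% in these data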;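 further: red hydrolysis product quenches plate fluorescence so inhibitors raise well fluorescence; 0% = enzyme with DMSO and 100% = DMSO without enzyme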
IMP-1 inhibitor – inhibitors of Pseudomonas aeruginosa IMP-1 metallo-beta-lactamase; 0.45% of 290,000 active; inhibition, % at 5.6 µM; purified IMP-1, nitrocefin hydrolysis, epi-absorbance fluorescence;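 active means inhibition above the mean plus 3 SD of all compounds in the same screening run, cut at about 4.5% in these data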;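 further: 0% = IMP-1 with DMSO and 100% = DMSO wells lacking enzyme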
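system = purified recombinant IMP-1 beta-lactamase | amount = 0.2 nM IMP-1, as dispensed | medium = HEPES buffer pH 7.1 with ZnSO4 and Brij 35 | times = 25 °C, 15 min preincubation, 25 min reaction | detection = plate fluorescence quenching by hydrolysis product, ex 480/em 530 nm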
HCV core dimer – blocks dimerization of HCV core protein | TR-FRET GST/Flag-core106 dimerization, 1536-well | inhibition, % at 5 µM | 0.33% of 300,000 active | AID 1899;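 active means inhibition above the mean of all tested compounds plus 3 SD, set per screening campaign, cut at about 45% in these data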
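Assay system: tagged HCV core106 pair (GST and Flag); medium: KF-containing HEPES buffer, pH 7.45, DTT, CHAPS, BSA; also added: Eu donor and XL665 acceptor anti-tag antibodies; dosing: 5 µM single dose; timing: compound-protein-antibody incubation 4 h at 22.5 °C; signal: TR-FRET 671 and 617 nm emission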
NadD inh – NadD (S. aureus) enzyme inhibition; purified NadD enzyme, colorimetric absorbance read-out; inhibition, % at 20 µM; 0.78% of 360,000 active; AID 602399; in the data active means inhibition above about 26%
The depositor's hits bear a star. Only some compounds are listed: those with a hit (about 1.9% of all), similar ones and a draw of the others.

What do the screens show for `Cc1cc(N)ccc1N1CCCC1`?
VIM-2 inhibitor: 1; IMP-1 inhibitor: -2; HCV core dimer: -1; NadD inh: 70*

Results for COc1cc(OC)cc(C(=O)c2c(C)c(C#N)c3ccccn23)c1 ?
VIM-2 inhibitor: 7.8*; IMP-1 inhibitor: -2; NadD inh: -6

Results for CN(C)c1ccc(/C=C/c2cc[n+](C)cc2)cc1 ?
VIM-2 inhibitor: -2; IMP-1 inhibitor: -5; HCV core dimer: -19; NadD inh: 6

How did CN(C)c1ccc(/C=C2\SC(=O)N(CC(O)Cn3c4ccccc4c4ccccc43)C2=O)cc1 (stereo not drawn) do in these assays?
VIM-2 inhibitor: -4; IMP-1 inhibitor: -5; HCV core dimer: 32; NadD inh: 33*

What do the screens show for `COc1ccc(N2CCN(C(CNC(=O)C(=O)NCCCn3ccnc3)c3cccnc3)CC2)cc1` (stereo not drawn)?
VIM-2 inhibitor: -4; IMP-1 inhibitor: 5.6*; HCV core dimer: 5; NadD inh: 1

Results for CCOC(=O)C1CCCN(C2=NC(=O)/C(=C/c3ccc(O)c(OCC)c3)S2)C1 (stereo not drawn) ?
VIM-2 inhibitor: 8.9*; IMP-1 inhibitor: -1; HCV core dimer: -2; NadD inh: 0

How did CC1(C)CC(=O)C=C(c2ccc(F)nc2)C1 do in these assays?
NadD inh: 2

Results for COc1ccc(NC(=O)Nc2ccc3c(c2)C(=O)N([C@H](C)CO)C[C@H](C)[C@@H](CN(C)C(=O)Nc2ccc(OC)cc2)O3)cc1 ?
NadD inh: 7

Results for CN(CC(=O)Nc1cccc(F)c1)C(=O)c1ccncc1 ?
VIM-2 inhibitor: -2; IMP-1 inhibitor: -4; HCV core dimer: -1; NadD inh: -4

What do the screens show for `Fc1ccc(-c2nc3ccc(Br)cn3c2Cc2cccc(F)c2)cc1`?
NadD inh: 7

What do the screens show for `COc1ccccc1-c1cc(C(=O)N/N=C/c2ccoc2)c2ccccc2n1`?
VIM-2 inhibitor: -4; IMP-1 inhibitor: -3; HCV core dimer: 0; NadD inh: 5

What do the screens show for `CCC1CCCCN1C(=O)COc1c(Br)cc(Br)c2cccnc12` (stereo not drawn)?
VIM-2 inhibitor: 5; IMP-1 inhibitor: 1; HCV core dimer: 24; NadD inh: 14

How did Oc1ccc(/C=N/Nc2ccnc3cc(Cl)ccc23)c(O)c1O do in these assays?
VIM-2 inhibitor: -2; IMP-1 inhibitor: -5; HCV core dimer: -16; NadD inh: 59*

How did Cc1oc2c(cc(NS(=O)(=O)c3ccc(C(C)C)cc3)c3ccccc32)c1C(=O)O do in these assays?
VIM-2 inhibitor: 2; IMP-1 inhibitor: 8.9*; HCV core dimer: 22; NadD inh: 27

How did COc1ccc(OC)c(S(=O)(=O)N(C)CC(=O)N2CCN(c3ccccc3F)CC2)c1 do in these assays?
VIM-2 inhibitor: 0; IMP-1 inhibitor: 17*; HCV core dimer: -2; NadD inh: -1

Results for O=C(O)c1cccc(-c2ccc(/C=N/n3cnnc3)o2)c1 ?
VIM-2 inhibitor: 11*; IMP-1 inhibitor: -3; HCV core dimer: -11; NadD inh: 1

What do the screens show for `Cc1c(C#N)c(O)n(C)c(=O)c1N=Nc1ccc(S(N)(=O)=O)cc1`?
VIM-2 inhibitor: 10*; IMP-1 inhibitor: -5; NadD inh: -1

How did CCc1cccc(Nc2c3c(nc4ncnn24)CCC3)c1 do in these assays?
VIM-2 inhibitor: 9.9*; IMP-1 inhibitor: -4; HCV core dimer: -2; NadD inh: 0

Results for COc1cc(/C=N/Nc2cccc(C)c2)ccc1OC(=O)c1cccs1 ?
VIM-2 inhibitor: -2; IMP-1 inhibitor: -2; HCV core dimer: 4; NadD inh: 8

How did O=C(O)c1ccc2c(c1)C1C=CCC1C(c1ccncc1)N2 (stereo not drawn) do in these assays?
VIM-2 inhibitor: 1; IMP-1 inhibitor: 1; HCV core dimer: -3; NadD inh: 1

How did CN(CC1CCCO1)S(=O)(=O)c1ccc(C(=O)Nc2ccc(S(N)(=O)=O)cc2)cc1 (stereo not drawn) do in these assays?
VIM-2 inhibitor: 2; IMP-1 inhibitor: 4.8*; HCV core dimer: -1; NadD inh: -2

What do the screens show for `CCn1cc(C(=O)NCCN(C)C)c(=O)c2cc(F)c(N3CCN(C)CC3)cc21`?
VIM-2 inhibitor: 12*; IMP-1 inhibitor: -2; HCV core dimer: 5; NadD inh: -6

How did Cc1cc(C)c(CN2CCC(n3nccc3NC(=O)C3CCOC3)CC2)cc1C (stereo not drawn) do in these assays?
VIM-2 inhibitor: -1; IMP-1 inhibitor: -2; HCV core dimer: 6; NadD inh: -5

What do the screens show for `Cc1ccc2oc(=O)c3cc(C(=O)NCCCN4CC(C)CC(C)C4)sc3c2c1` (stereo not drawn)?
VIM-2 inhibitor: 10*; IMP-1 inhibitor: -2; HCV core dimer: 0; NadD inh: -7

What do the screens show for `CSc1nc2sc3c(c2c(=O)n1C)CCC3`?
VIM-2 inhibitor: 7.7*; IMP-1 inhibitor: 2; HCV core dimer: -1; NadD inh: -6

Results for Cc1cc(-c2csc(NC(=O)c3ccc(S(=O)(=O)N(C)C)cc3)n2)c(C)n1-c1ccccc1 ?
VIM-2 inhibitor: 0; IMP-1 inhibitor: -5; HCV core dimer: 42; NadD inh: 40*

What do the screens show for `Cc1ccc2c(c1)SC1=NC(c3ccccc3)(C(F)(F)F)NC(=O)N12` (stereo not drawn)?
VIM-2 inhibitor: -1; IMP-1 inhibitor: 5.7*; HCV core dimer: 4

What do the screens show for `CC(C)c1ccc2[nH]c3c(c2c1)[C@@H]1CCN2C(=O)CCC[C@H](C3)[C@H]12`?
VIM-2 inhibitor: -1; IMP-1 inhibitor: -1; HCV core dimer: 10; NadD inh: -3

How did Cc1c(OC(C)C(=O)NCCCN2CCCC2=O)ccc2c3c(c(=O)oc12)CCCC3 (stereo not drawn) do in these assays?
VIM-2 inhibitor: 10*; IMP-1 inhibitor: 0; HCV core dimer: 11; NadD inh: 6

Results for CC(Sc1nnc(NC2CC2)s1)C(=O)Nc1ccc(N2CCOCC2)cc1 (stereo not drawn) ?
NadD inh: -3

How did Cn1cnnc1SCC(=O)Nc1cc(S(=O)(=O)N2CCCCC2)ccc1Cl do in these assays?
VIM-2 inhibitor: 0; IMP-1 inhibitor: -1; HCV core dimer: -4; NadD inh: -5

Results for CC(=O)Nc1cccc(NC(=O)c2cc(-c3cccnc3)nc3ccc(Cl)cc23)c1 ?
VIM-2 inhibitor: 0; IMP-1 inhibitor: -1; HCV core dimer: 1; NadD inh: -6

What do the screens show for `NC(=O)c1cc(-c2csc(NCCc3ccccc3)n2)ccc1O`?
VIM-2 inhibitor: 0; IMP-1 inhibitor: 5.0*; HCV core dimer: 0; NadD inh: 12

What do the screens show for `CCOC(=O)c1ccc(NC(=O)NNC(=O)CCc2ccc(OC)cc2)cc1`?
VIM-2 inhibitor: -4; IMP-1 inhibitor: 0; NadD inh: -10

How did O=C1CCC(C2CCc3cc(O)ccc3C2)C1 (stereo not drawn) do in these assays?
NadD inh: 0

How did O=C(c1cccc([N+](=O)[O-])c1)c1ccc2[nH]c(=O)[nH]c2c1 do in these assays?
VIM-2 inhibitor: 1; IMP-1 inhibitor: 29*; HCV core dimer: -89; NadD inh: 7

Results for CCCCNC(=O)c1cc2c(-c3ccc(Cl)cc3)nn(C)c2s1 ?
VIM-2 inhibitor: -4; IMP-1 inhibitor: -3; HCV core dimer: 4; NadD inh: -4
